Key:
[1] = Plasma level data at a dose of 36 mg/kg, iv after 2 hr; assay type: ADME, organism-based; parameters: dose 36 mg/kg, route intravenous; conditions: read-out: Plasma level
Summary of the method: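 Male Lewis rats get a single iv or oral dose of the sodium salt, suspended in 0.4% (w/v) methyl cellulose. Plasma drug levels are measured by HPLC at the timed points and given as mean ± SD, n = 3.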

[2] = Plasma level data at a dose of 36 mg/kg, po after 2 hr; assay type: ADME, organism-based; parameters: dose 36 mg/kg, route oral; conditions: read-out: Plasma level
Summary of the method: (§1)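 Male Lewis rats given a single po dose of the sodium salt suspended in 0.4% (w/v) methyl cellulose. Plasma drug levels measured by HPLC at set times up to 12 h; values are mean ± SD, n = 3.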

[3] = Plasma level data at a dose of 36 mg/kg, po after 6 hr; assay type: ADME, organism-based; parameters: dose 36 mg/kg, route oral; conditions: read-out: Plasma level; summary of the method: as §1
Rattus norvegicus [4] = assay: Compound was tested in vivo for antiinflammatory activity against chronic adjuvant arthritic rat by therapeutic percentage inhibition 1 degree paw after peroral administration of 3.3 mg/kg of dose; assay type: functional; conditions: route oral
Rattus norvegicus [5] = assay: Compound was tested for intestinal ulcerogenic effect in rats, activity expressed as lesion score at a dose of 10 mg/kg; assay type: functional
Summary of the method: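 Normal fed rats were gavaged once daily for three consecutive days at 10–300 mg/kg and killed 24 h after the last dose. Intestines were examined for ulcers, recording incidence per group of 8 and a lesion score (±SE).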

Rattus norvegicus [6] = assay: Compound was tested for gastric ulcerogenic effect in rats, activity expressed as lesion length at a dose of 10 mg/kg

Row | Compound | concentration at 2 h [1] [µg/mL] | concentration at 2 h [2] [µg/mL] | concentration at 6 h [3] [µg/mL] | inhibition in vivo at 3.3 mg/kg (Rattus norvegicus [4]) [%] | Lesion length (Rattus norvegicus [5]) [mm rat-1] | Length (Rattus norvegicus [6]) [mm rat-1]
1 | CCCc1c(O)n(Cc2ccc(F)cc2)c2nc3c(c(=O)n(C)c(=O)n3C)n2c1=O | 128 | 66.1 | 21 | 7 | – | –
2 | CC(C)=CCc1c(O)n(Cc2ccc(F)cc2)c2nc3c(c(=O)n(C)c(=O)n3C)n2c1=O | – | – | – | – | 0 | 0

Reference: ChEMBL document CHEMBL1123282, “Antiinflammatory activity of substituted 6-hydroxypyrimido[2,1-f]purine-2,4,8(1H,3H,9H)-triones. Atypical nonsteroidal antiinflammatory agents” (J Med Chem, 1986)
